Test results taken from ChEMBL document CHEMBL1125777, “Nonpeptidic angiotensin II antagonists: synthesis and in vitro activity of a series of novel naphthalene and tetrahydronaphthalene derivatives” (J Med Chem, 1991).

How the values were obtained:
[1] = molecular target: T1, Type-1 angiotensin II receptor B (Rattus norvegicus, UniProt P29089); test: Binding affinity against angiotensin II receptor in rat smooth muscle cell preparations
T1 sequence (P29089 whole entry): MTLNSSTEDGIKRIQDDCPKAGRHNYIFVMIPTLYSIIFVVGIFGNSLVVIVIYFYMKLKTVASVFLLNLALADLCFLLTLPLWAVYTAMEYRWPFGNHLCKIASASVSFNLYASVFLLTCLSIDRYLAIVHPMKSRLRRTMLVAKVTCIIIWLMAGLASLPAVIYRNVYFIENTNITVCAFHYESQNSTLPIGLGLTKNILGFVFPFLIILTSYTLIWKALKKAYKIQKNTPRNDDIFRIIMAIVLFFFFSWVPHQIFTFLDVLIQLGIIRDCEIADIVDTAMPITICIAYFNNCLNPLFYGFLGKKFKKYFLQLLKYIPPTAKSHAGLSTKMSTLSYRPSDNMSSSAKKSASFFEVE
Method in brief: (§1)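 Membranes from cultured rat aortic smooth muscle cells (passages 5-20, DMEM with 15% FCS). Bound/free separated by filtration, filter radioactivity counted. Nonspecific binding defined with 1 μM unlabeled AII. IC50 from four-parameter logistic fit. Duplicate tests.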

Oryctolagus cuniculus = organism: Oryctolagus cuniculus; test: Inhibition of all induced contractions of rabbit aortic rings; assay type: functional; conditions: Aorta
Method in brief: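 Thoracic aorta rings (2-3 mm) from male Chinchilla rabbits (2-2.5 kg), 2 g resting tension, modified Krebs-Henseleit, 37 °C, 95% O2/5% CO2, equilibrated ≥1 h. Isometric contraction to 10 nM angiotensin II every 20 min. After two control responses, graded compound concentrations (3-4 per ring) applied 5 min before each challenge. DMSO vehicle controls.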

[2] = molecular target: T1, Type-1 angiotensin II receptor B; test: Binding affinity against Angiotensin II receptor in rat smooth muscle cell preparations
Method in brief: as §1, with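 “FCS). 20-60 μg protein incubated 60 min at 25 or 30 °C with radiotracer (150 pM) and varying unlabeled competitor concentrations.” for “FCS).”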

IC50 [1] | IC50 (Oryctolagus cuniculus) | IC50 [2] | Compound
4100 nM | 2600 nM |  | CCCCc1nc(Cl)c(CO)n1Cc1cccc2cc(-c3nnn[nH]3)ccc12
1100 nM | 700 nM |  | CCCCc1nc(Cl)c(CO)n1Cc1cccc2c(-c3nn[nH]n3)cccc12
 | 560 nM |  | CCCCc1nc(CO)c(Cl)n1Cc1ccc2c(c1)CCC(c1nnn[nH]1)C2 (stereo not given)
5400 nM | 1900 nM |  | CCCCc1nc(Cl)c(CO)n1Cc1ccc2c(c1)CCC(c1nnn[nH]1)C2 (stereo not given)
 | 120 nM | 200 nM | CCCCc1nc(CO)c(Cl)n1Cc1ccc2cc(-c3nnn[nH]3)ccc2c1
1100 nM | 300 nM |  | CCCCc1nc(CO)c(Cl)n1Cc1ccc2c(c1)CCC(C(=O)O)C2 (stereo not given)
2800 nM | 2700 nM |  | CCCCc1nc(CO)c(Cl)n1Cc1ccc2c(c1)CCC(C)(C(=O)O)C2 (stereo not given)
8900 nM | 1200 nM |  | CCCCc1nc(Cl)c(CO)n1Cc1ccc2c(c1)CCC(C(=O)O)C2 (stereo not given)
 |  | 20000 nM | CCCCc1nc(Cl)c(CO)n1Cc1ccc2ccc(-c3nn[nH]n3)cc2c1
 | 24 nM |  | CCCCc1nc(Cl)c(CO)n1Cc1ccc(-c2ccccc2-c2nnn[nH]2)cc1 [LOSARTAN]
 | 2200 nM |  | CCCCc1nc(Cl)c(CO)n1Cc1ccc2c(c1)CCC(C)(C(=O)O)C2 (stereo not given)
600 nM | 1600 nM |  | CCCCc1nc(Cl)c(CO)n1Cc1ccc2cc(-c3nn[nH]n3)ccc2c1
